Measured values from ChEMBL document CHEMBL4382219, “Synthesis and Biological Evaluation of Cajaninstilbene Acid and Amorfrutins A and B as Inhibitors of the Pseudomonas aeruginosa Quorum Sensing System” (J Nat Prod, 2018).
The source made the active and inactive calls. The rule behind the calls is not given here.

Legend:
[1] = system: Pseudomonas aeruginosa; assay: Anti-biofilm activity against Pseudomonas aeruginosa PAO1 at 50 uM after 24 hrs by crystal violet staining based assay relative to control; type: functional
Outline: (§1)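 PAO1 grown overnight in LB, then diluted in ABTGC medium (B-medium with 0.1% MgCl₂, 0.1% CaCl₂, 0.1% FeCl₃, plus 10% A10, 0.2% glucose, 0.2% casamino acids) and mixed with compound. Static 24 h at 37 °C. Wells PBS-washed, MeOH-fixed 20 min, stained 20 min with 0.1% w/v crystal violet, then dissolved in 33% AcOH.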

[2] = system: Pseudomonas aeruginosa; assay: Anti-biofilm activity against Pseudomonas aeruginosa PAO1 at 1 to 50 uM after 24 hrs by crystal violet staining based assay relative to control; type: functional; outline: as §1
[3] = system: Pseudomonas aeruginosa; assay: Anti-biofilm activity against Pseudomonas aeruginosa PAO1 after 24 hrs by crystal violet staining based assay; type: functional, organism-based; outline: as §1
[4] = system: Pseudomonas aeruginosa; assay: Toxicity in Pseudomonas aeruginosa PAO1 assessed as growth inhibition at 1 to 50 uM after 2 to 16 hrs; type: organism-based; settings: in vivo
[5] = system: Pseudomonas aeruginosa; assay: Toxicity in Pseudomonas aeruginosa PAO1 harboring mini-ctx-lacZ assessed as effect on beta-galactosidase activity at 2.5 to 50 uM beta-galactosidase reporter gene assay; type: organism-based; settings: in vivo
[6] = molecular target: T1, Anthranilate--CoA ligase (Pseudomonas aeruginosa (strain ATCC 15692 / DSM 22644 / CIP 104116 /JCM 14847 / LMG 12228 / 1C / PRS 101 / PAO1)) (UniProt Q9I4X3); assay: Inhibition of pqsA quorum sensing system in Pseudomonas aeruginosa PAO1 harboring mini-ctx-pqsA-lacZ after 24 hrs by beta-galactosidase reporter gene assay
T1 sequence (whole entry): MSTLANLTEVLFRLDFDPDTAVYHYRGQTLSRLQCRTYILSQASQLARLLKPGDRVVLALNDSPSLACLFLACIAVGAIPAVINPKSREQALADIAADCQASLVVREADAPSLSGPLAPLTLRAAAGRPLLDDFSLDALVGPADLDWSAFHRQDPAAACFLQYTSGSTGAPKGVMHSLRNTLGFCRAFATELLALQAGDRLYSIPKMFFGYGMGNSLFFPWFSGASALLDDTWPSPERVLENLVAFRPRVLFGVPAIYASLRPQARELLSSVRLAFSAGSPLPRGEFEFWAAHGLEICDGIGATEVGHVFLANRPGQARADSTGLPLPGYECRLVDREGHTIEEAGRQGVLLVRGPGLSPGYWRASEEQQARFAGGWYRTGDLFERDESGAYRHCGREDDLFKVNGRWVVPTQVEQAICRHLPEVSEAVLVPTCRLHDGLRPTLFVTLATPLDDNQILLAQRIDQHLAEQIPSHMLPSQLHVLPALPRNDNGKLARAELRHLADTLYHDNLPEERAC

[7] = molecular target: 3-(3-hydroxydecanoyloxy)decanoate synthase (Pseudomonas aeruginosa (strain ATCC 15692 / PAO1 / 1C / PRS 101 / LMG12228)) (UniProt Q51559); assay: Inhibition of RhlA quorum sensing system in Pseudomonas aeruginosa PAO1 assessed as reduction in rhamnolipid production at 10 to 50 uM after 20 hrs
Outline: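 Rhamnolipid by orcinol method: overnight PAO1 diluted in phosphate minimal medium with 0.6% glycerol, 5 mL cultures shaken at 37 °C for 20 h with compound at various concentrations; DMSO control. Cultures centrifuged 12000g, 4 °C, 5 min; orcinol reaction at 80 °C for 30 min. A421 divided by final OD600.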

[8] = molecular target: Elastase (Pseudomonas aeruginosa (strain ATCC 15692 / PAO1 / 1C / PRS 101 / LMG12228)) (UniProt P14756); assay: Inhibition of lasB quorum sensing system in Pseudomonas aeruginosa PAO1 assessed as reduction in elastase release at 10 uM after 24 hrs relative to control
Outline: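 Elastase: overnight wild-type PAO1 diluted in ABTGC medium to OD600 0.01 and grown 24 h at 37 °C with shaking at 200 rpm. Supernatant elastase measured by a fluorogenic elastase kit. PAO1ΔlasIΔrhlI served as blank; DMSO as control.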

[9] = molecular target: T1, Anthranilate--CoA ligase (Pseudomonas aeruginosa (strain ATCC 15692 / DSM 22644 / CIP 104116 /JCM 14847 / LMG 12228 / 1C / PRS 101 / PAO1)); assay: Inhibition of pqsA quorum sensing system in Pseudomonas aeruginosa PAO1 assessed as reduction in pyocyanin release at 10 uM after 20 hrs relative to control
Outline: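 Pyocyanin: overnight PAO1 diluted in LB to OD600 0.01; 20 mL cultures shaken at 37 °C for 20 h. Centrifuged at 1500g for 10 min; supernatant absorbance read at 695 nm. PAO1ΔlasIΔrhlI served as blank; DMSO as control.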

[10] = molecular target: Elastase (Pseudomonas aeruginosa (strain ATCC 15692 / PAO1 / 1C / PRS 101 / LMG12228)) (UniProt P14756); assay: Inhibition of lasB quorum sensing system in Pseudomonas aeruginosa PAO1 harboring mini-ctx-lasB-lacZ at 50 uM in presence of ODdHL by beta-galactosidase reporter gene assay
Outline: (§2)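 Competition: overnight lasB-lacZ or pqsA-lacZ reporter cultures diluted in ABTGC medium to OD600 0.01. Compound at 50 μM added with ODdHL (lasB) or PQS (pqsA) at final 50, 20, 10 or 0 μM. β-galactosidase measured when OD600 reached 1.0. DMSO control; triplicate.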

[11] = molecular target: T1, Anthranilate--CoA ligase (Pseudomonas aeruginosa (strain ATCC 15692 / DSM 22644 / CIP 104116 /JCM 14847 / LMG 12228 / 1C / PRS 101 / PAO1)); assay: Inhibition of pqsA quorum sensing system in Pseudomonas aeruginosa PAO1 harboring mini-ctx-pqsA-lacZ at 50 uM in presence of PQS by beta-galactosidase reporter gene assay; outline: as §2
[12] = molecular target: Elastase (Pseudomonas aeruginosa (strain ATCC 15692 / PAO1 / 1C / PRS 101 / LMG12228)) (UniProt P14756); assay: Inhibition of lasB quorum sensing system in Pseudomonas aeruginosa PAO1 harboring mini-ctx-lasB-lacZ after 6 hrs by beta-galactosidase reporter gene assay
[13] = molecular target: 3-(3-hydroxydecanoyloxy)decanoate synthase (Pseudomonas aeruginosa (strain ATCC 15692 / PAO1 / 1C / PRS 101 / LMG12228)) (UniProt Q51559); assay: Inhibition of RhlA quorum sensing system in Pseudomonas aeruginosa PAO1 harboring mini-ctx-RhlA-lacZ at 50 uM after 6 hrs by beta-galactosidase reporter gene assay
[14] = molecular target: 3-(3-hydroxydecanoyloxy)decanoate synthase (Pseudomonas aeruginosa (strain ATCC 15692 / PAO1 / 1C / PRS 101 / LMG12228)) (UniProt Q51559); assay: Inhibition of RhlA quorum sensing system in Pseudomonas aeruginosa PAO1 harboring mini-ctx-RhlA-lacZ at 2.5 to 20 uM after 6 hrs by beta-galactosidase reporter gene assay

Sequence of Elastase (Pseudomonas aeruginosa (strain ATCC 15692 / PAO1 / 1C / PRS 101 / LMG12228)) (P14756 198-498 limits assumed): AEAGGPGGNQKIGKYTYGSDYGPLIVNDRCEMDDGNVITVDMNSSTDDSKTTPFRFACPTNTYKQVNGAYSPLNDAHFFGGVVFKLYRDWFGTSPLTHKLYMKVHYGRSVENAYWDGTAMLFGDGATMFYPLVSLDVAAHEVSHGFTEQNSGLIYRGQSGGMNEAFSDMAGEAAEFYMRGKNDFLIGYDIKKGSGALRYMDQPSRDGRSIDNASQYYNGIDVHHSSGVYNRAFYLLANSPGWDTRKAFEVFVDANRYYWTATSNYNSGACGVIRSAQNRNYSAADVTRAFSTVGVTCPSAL

| Structure (SMILES) | Activity [1] | also measured |
| --- | --- | --- |
| COc1cc(/C=C/c2ccccc2)c(C(=O)O)c(O)c1CC=C(C)C | -41% |  |
| COc1cc(CCc2ccccc2)c(C(=O)O)c(OC(C)=O)c1CC=C(C)C | 36.9% |  |
| COc1cc(CCc2ccccc2)c(C(=O)O)c(O)c1C/C=C(\C)CCC=C(C)C | 50.3% | Activity [2]: 20 - 50%; Activity [3]: Dose-dependent effect; growth inhibition (GI) [4]: Non-Toxic; Activity [5]: Non-Toxic; inhibition [6]: Dose-dependent effect; inhibition [7]: inactive; inhibition [8]: 50%; inhibition [9]: 50%; inhibition [10]: inactive; inhibition [11]: inactive; inhibition [12]: Dose-dependent effect; inhibition [13]: Active; inhibition [14]: inactive |
| COc1cc(CCc2ccccc2)c(C=O)c(OC(C)=O)c1CC=C(C)C | -32.1% |  |
| COc1cc(/C=C/c2ccccc2)c(C(=O)O)c(OC(C)=O)c1CC=C(C)C | -24.4% |  |
| COc1cc(CCc2ccccc2)c(C=O)c(OC(C)=O)c1C/C=C(\C)CCC=C(C)C | 24.7% |  |
| COc1cc(/C=C/c2ccccc2)c(C=O)c(OC(C)=O)c1CC=C(C)C | -12.5% |  |
| COc1cc(/C=C/c2ccccc2)c(C=O)c(O)c1CC=C(C)C | 42.4% |  |
| COc1cc(CCc2ccccc2)c(C=O)c(O)c1CC=C(C)C | 26.9% |  |
| COc1cc(CCc2ccccc2)c(C=O)c(O)c1C/C=C(\C)CCC=C(C)C | 53.1% |  |
| COc1cc(/C=C/c2ccccc2)c(C=O)c(OCC=C(C)C)c1 | -14.3% |  |
| COc1cc(CCc2ccccc2)c(C(=O)O)c(O)c1CC=C(C)C [AMORFRUTIN A] | -31.3% |  |
| COc1cc(CCc2ccccc2)c(C(=O)O)c(OC(C)=O)c1C/C=C(\C)CCC=C(C)C | -32.9% |  |
